Activity calls are given as the source filed them. The rule behind the calls is not given here. Numbered stars: 1 amine (or outer) side, 2 acyl side, 3 side chain; on linkers, the order of the positions; unused ones are H or OH. Square brackets hold non-standard residues; d marks the D form. Peptide text beside a SMILES is read from it. * marks the point of attachment. NH(1S,2S-2-CONH2-cPent) = NC(=O)[C@H]1CCC[C@@H]1N*; X1 = O=C([C@H]1CCC[C@@H]1N[*:1])[*:2]; X2 = O=C([C@H]1CNC[C@@H]1N[*:1])[*:2]
What was measured:
[1] = molecular target: T1, Parathyroid hormone/parathyroid hormone-related peptide receptor (Homo sapiens) (UniProt Q03431); assay: Agonist activity at extracellular domain truncate human PTH1 receptor expressed in GD5 cells assessed as induction of cAMP after 12 to 20 mins by luciferase reporter gene assay; format: functional, cell-based
T1 sequence (whole entry): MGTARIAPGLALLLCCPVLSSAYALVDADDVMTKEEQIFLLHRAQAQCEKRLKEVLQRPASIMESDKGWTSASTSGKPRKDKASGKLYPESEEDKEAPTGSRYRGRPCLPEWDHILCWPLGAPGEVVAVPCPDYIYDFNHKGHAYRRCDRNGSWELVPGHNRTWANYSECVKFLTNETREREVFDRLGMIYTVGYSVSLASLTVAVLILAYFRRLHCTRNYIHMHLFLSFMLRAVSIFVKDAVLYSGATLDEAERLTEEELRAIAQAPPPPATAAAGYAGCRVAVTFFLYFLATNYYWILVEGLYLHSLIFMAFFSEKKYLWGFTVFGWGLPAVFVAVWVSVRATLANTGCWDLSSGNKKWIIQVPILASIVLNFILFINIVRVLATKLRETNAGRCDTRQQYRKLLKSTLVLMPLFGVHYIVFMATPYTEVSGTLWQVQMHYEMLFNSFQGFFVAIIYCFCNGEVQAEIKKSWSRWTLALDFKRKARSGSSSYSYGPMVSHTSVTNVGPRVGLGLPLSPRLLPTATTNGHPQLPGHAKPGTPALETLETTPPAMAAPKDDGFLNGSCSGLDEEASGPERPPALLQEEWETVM
Summary of the method: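 HEK293-derived lines stably expressing Glosensor cAMP reporter plus full-length human PTHR1 (GP2.3) or ECD-truncated PTHR1 (GD5). Confluent monolayers preincubated at room temperature in CO2-independent medium with 0.5 mM D-luciferin until baseline stable (30 min), then varied agonist concentrations added. Maximal luminescence (12−20 min) used for sigmoidal variable-slope fits.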

[2] = Drug metabolism in Sprague-Dawley rat kidney homogenates assessed as protease mediated-drug degradation at 12 uM up to 5 mins by MALDI-TOF-MS analysis; format: ADME, tissue-based; conditions: tissue homogenate
Summary of the method: (§1)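 Perfused female Sprague-Dawley kidney homogenate in 50 mM Tris-HCl pH 7.4, diluted to 2.5 mg protein/mL. Peptide spiked at 50 μg/mL (~12 μM) and incubated at 37 °C. Timed samples quenched with equal volume 1% TFA, centrifuged, dried, reconstituted in 0.1% formic acid, mixed with DHB matrix. Fragments identified by MALDI-TOF MS.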

[3] = Drug metabolism in Sprague-Dawley rat kidney homogenates assessed as protease mediated-drug degradation at 12 uM up to 15 mins by MALDI-TOF-MS analysis; format: ADME, tissue-based; conditions: tissue homogenate; summary of the method: as §1
[4] = Drug metabolism in Sprague-Dawley rat kidney homogenates assessed as protease-mediated metabolite formation at 12 uM after 5 mins by MALDI-TOF-MS analysis; format: ADME, tissue-based; conditions: tissue homogenate; summary of the method: as §1
[5] = Stability in simulated gastric fluid assessed as pig pepsin-mediated proteolysis at 40 uM after 5 secs by RP-HPLC analysis; format: ADME, Sus scrofa; conditions: isolated protein, 5 s
Summary of the method: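 Proteolysis quenched by transfer into 10× PBS, pH 7.4, giving 40 μM peptide. Analysed by analytical C18 RP-HPLC, 10–60% acetonitrile/0.1% TFA over 50 min. Intact peptide quantified by integrating its peak. Duplicate reactions run concurrently, standard deviation.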

[6] = molecular target: T1, Parathyroid hormone/parathyroid hormone-related peptide receptor (Homo sapiens); assay: Agonist activity at human PTH1 receptor expressed in human GP2.3 cells assessed as induction of cAMP at 0.1 to 100 nM preincubated with SGF for 5 secs followed by compound transfer to GP2.3 cells by luciferase reporter gene assay; format: functional, cell-based
Summary of the method: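 Quenched at set times with 10× PBS, diluted into CO2-independent medium, serially 1:10, then added to confluent GP2.3 cells (HEK293, hPTHR1 plus Glosensor cAMP reporter) preloaded 30 min with 0.5 mM D-luciferin. Final 100–0.1 nM. Luminescence read; two technical replicates; variable-slope sigmoidal fit.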

[7] = molecular target: T1, Parathyroid hormone/parathyroid hormone-related peptide receptor (Homo sapiens); assay: Agonist activity at human PTH1 receptor expressed in human GP2.3 cells assessed as induction of cAMP at 0.1 to 100 nM preincubated with SIF for 10 mins followed by compound transfer to GP2.3 cells by luciferase reporter gene assay; format: functional, cell-based
Summary of the method: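 Simulated intestinal fluid containing pancreatin, pH 6.8, prepared fresh and kept at 37 °C. Peptide incubated in it as for gastric fluid. Quenched 1:1 with 50% acetonitrile/1% TFA. Quenched samples serially diluted in CO2-independent medium and applied to luciferin-preloaded GP2.3 cells at 100−0.1 nM final. Luminescence read. Two technical replicates.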

[8] = test system: Mus musculus; assay: In vivo induction of excessive bloodstream calcium concentration in CD1 mouse at 20 nmol/kg, sc after 2 hrs by Ca2+/pH analyzer; format: organism-based
Summary of the method: (§2)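 Female CD1 mice (9−12 weeks), n = 5, given 20 nmol/kg subcutaneously in 10 mM citrate/150 mM NaCl/0.05% Tween-80, pH 5.0. Tail vein blood taken before and at times after dosing. Ca2+ measured by Ca2+/pH analyzer. One-way ANOVA with Dunnett's test vs vehicle. Mean ± SEM.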

[9] = molecular target: T1, Parathyroid hormone/parathyroid hormone-related peptide receptor (Homo sapiens); assay: Displacement of [125I]-PTH(1 to 34 residues) from R0 state of human PTHR1 expressed in African green monkey COS7 cell membranes incubated for >1 hr in presence of GTPgammaS by gamma radiation method
[10] = Half life in Sprague-Dawley rat kidney homogenates at 12 uM by HPLC-MS analysis; format: ADME, tissue-based
Summary of the method: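 Kidney homogenate (2.5 mg protein/mL, pH 7.4 Tris) spiked with peptide at 50 μg/mL (~12 μM), 37 °C, sampled 0−120 min. […] C18 UHPLC–Orbitrap MS quantified via y32 ion area ratio against calibration standards. Exponential decay fit, mean ± SD of two replicates.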

[11] = molecular target: T1, Parathyroid hormone/parathyroid hormone-related peptide receptor (Homo sapiens); assay: Agonist activity at human PTH1 receptor expressed in human GP2.3 cells assessed as induction of cAMP at 0.1 to 100 nM preincubated with protease activity quenched SGF up to 4 hrs followed by compound transfer to GP2.3 cells by luciferase reporter gene assay; format: functional, cell-based
Summary of the method: (§3)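 Control samples: simulated gastric fluid neutralized with 10× PBS, or intestinal fluid mixed with acetonitrile/TFA quench solution, before adding peptide. Gastric controls held up to 4 h. Then diluted and tested on luciferin-loaded GP2.3 cells at 100−0.1 nM final, alongside freshly prepared peptide.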

[12] = molecular target: T1, Parathyroid hormone/parathyroid hormone-related peptide receptor (Homo sapiens); assay: Agonist activity at human PTH1 receptor expressed in human GP2.3 cells assessed as induction of cAMP at 0.1 to 100 nM preincubated with protease activity quenched SIF followed by compound transfer to GP2.3 cells by luciferase reporter gene assay; format: functional, cell-based; summary of the method: as §3
[13] = molecular target: T1, Parathyroid hormone/parathyroid hormone-related peptide receptor (Homo sapiens); assay: Agonist activity at human PTH1 receptor expressed in human GP2.3 cells assessed as induction of cAMP after 12 to 20 mins by luciferase reporter gene assay relative to PTH(1 to 34 residues)-NH2; format: functional, cell-based
[14] = test system: Mus musculus; assay: In vivo induction of excessive bloodstream calcium concentration in CD1 mouse at 20 nmol/kg, sc up to 2 hrs by Ca2+/pH analyzer; format: organism-based; summary of the method: as §2
[15] = test system: Blood; assay: Drug level in CD1 mouse blood at 20 nmol/kg, sc measured up to 2 hrs; format: ADME, organism-based; conditions: in vivo
Summary of the method: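 Female CD1 mice, n = 5, 20 nmol/kg subcutaneously in citrate/NaCl/Tween-80 vehicle, pH 5.0. 2 μL serum from timed bleeds, mixed with CO2-independent medium, added to GP2.3 cells. Luminescence converted to peptide concentration via a standard curve.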

CC[C@H](C)[C@H](NC(=O)[C@H](CCC(=O)O)NC(=O)[C@H](CO)NC(=O)[C@@H](NC(=O)[C@@H](N)CO)C(C)C)C(=O)N[C@@H](CCC(N)=O)C(=O)N[C@@H](CC(C)C)C(=O)N[C@@H](CCSC)C(=O)N[C@@H](Cc1cnc[nH]1)C(=O)N[C@@H](CC(N)=O)C(=O)N[C@@H](CC(C)C)C(=O)NCC(=O)N[C@@H](CCCCN)C(=O)N[C@@H](Cc1cnc[nH]1)C(=O)N[C@@H](CC(C)C)C(=O)N[C@@H](CC(N)=O)C(=O)N[C@@H](CO)C(=O)N[C@@H](CCSC)C(=O)N[C@@H](CCC(=O)O)C(=O)N[C@@H](CCCNC(=N)N)C(=O)N[C@H](C(=O)N[C@@H](CCC(=O)O)C(=O)N[C@@H](Cc1c[nH]c2ccccc12)C(=O)N[C@@H](CC(C)C)C(=O)N[C@@H](CCCNC(=N)N)C(=O)N[C@@H](CCCCN)C(=O)N[C@@H](CCCCN)C(=O)N[C@@H](CC(C)C)C(=O)N[C@@H](CCC(N)=O)C(=O)N[C@@H](CC(=O)O)C(=O)N[C@H](C(=O)N[C@@H](Cc1cnc[nH]1)C(=O)N[C@@H](CC(N)=O)C(=O)N[C@@H](Cc1ccccc1)C(N)=O)C(C)C)C(C)C
Activity [1]: Active | Drug metabolism [2]: Metabolite_Detected | Drug metabolism [3]: Metabolite_Detected | Drug metabolism [4]: Metabolite_Detected | Stability [5]: Unstable | Activity [6]: inactive | Activity [7]: inactive | Activity [8]: Non-Toxic | inhibition [9]: Active | half-life at 12 µM [10]: 1.9 min | Activity [11]: Active | Activity [12]: Active

CC[C@H](C)[C@H](NC(=O)[C@H](CCC(=O)O)NC(=O)[C@H](CO)NC(=O)[C@@H](NC(=O)[C@@H](N)CO)C(C)C)C(=O)N[C@@H](CCC(N)=O)C(=O)N[C@@H](CC(C)C)C(=O)N[C@@H](CCSC)C(=O)N[C@@H](Cc1cnc[nH]1)C(=O)N[C@@H](CC(N)=O)C(=O)N[C@@H](CC(C)C)C(=O)NCC(=O)N[C@@H](CCCCN)C(=O)N[C@H](CC(=O)N[C@@H](CC(C)C)C(=O)N[C@@H](CC(N)=O)C(=O)N[C@@H](CO)C(=O)N[C@@H](CCSC)CC(=O)N[C@@H](CCC(=O)O)C(=O)N[C@@H](CCCNC(=N)N)C(=O)N[C@H](C(=O)N[C@@H](CCC(=O)O)CC(=O)N[C@@H](Cc1c[nH]c2ccccc12)C(=O)N[C@@H](CC(C)C)C(=O)N[C@@H](CCCNC(=N)N)C(=O)N[C@@H](CCCCN)CC(=O)N[C@@H](CCCCN)C(=O)N[C@@H](CC(C)C)C(=O)N[C@@H](CCC(N)=O)C(=O)N[C@@H](CC(=O)O)CC(=O)N[C@H](C(=O)N[C@@H](Cc1cnc[nH]1)C(=O)N[C@@H](CC(N)=O)C(=O)N[C@H](CC(N)=O)Cc1ccccc1)C(C)C)C(C)C)Cc1c[nH]c2ccccc12
fold change (FC) [13]: 2.1 | Stability [5]: Unstable | Activity [6]: inactive | Activity [11]: Active | Activity [12]: Active

CC[C@H](C)[C@H](NC(=O)[C@H](CCC(=O)O)NC(=O)[C@H](CO)NC(=O)[C@@H](NC(=O)[C@@H](N)CO)C(C)C)C(=O)N[C@@H](CCC(N)=O)C(=O)N[C@@H](CC(C)C)C(=O)N[C@@H](CCSC)C(=O)N[C@@H](Cc1cnc[nH]1)C(=O)N[C@@H](CC(N)=O)C(=O)N[C@@H](CC(C)C)C(=O)NCC(=O)N[C@@H](CCCCN)C(=O)N[C@H]1CCC[C@@H]1C(=O)N[C@@H](CC(C)C)C(=O)N[C@@H](CC(N)=O)C(=O)N[C@@H](CO)C(=O)N[C@H]1CCC[C@@H]1C(=O)N[C@@H](CCC(=O)O)C(=O)N[C@@H](CCCNC(=N)N)C(=O)N[C@H](C(=O)N[C@H]1CNC[C@@H]1C(=O)N[C@@H](Cc1c[nH]c2ccccc12)C(=O)N[C@@H](CC(C)C)C(=O)N[C@@H](CCCNC(=N)N)C(=O)N[C@H]1CNC[C@@H]1C(=O)N[C@@H](CCCCN)C(=O)N[C@@H](CC(C)C)C(=O)N[C@@H](CCC(N)=O)C(=O)N[C@H]1CCC[C@@H]1C(=O)N[C@H](C(=O)N[C@@H](Cc1cnc[nH]1)C(=O)N[C@@H](CC(N)=O)C(=O)N[C@H]1CCC[C@@H]1C(N)=O)C(C)C)C(C)C (H-SVSEIQLMHNLGK[X1]LNS[X1]ERV[X2]WLR[X2]KLQ[X1]VHN-{NH(1S,2S-2-CONH2-cPent)})
fold change (FC) [13]: 3.2 | Activity [14]: Toxic | Activity [8]: Non-Toxic | Drug uptake [15]: Active | inhibition [9]: Active

Source: ChEMBL document CHEMBL4024754, “Development of Potent, Protease-Resistant Agonists of the Parathyroid Hormone Receptor with Broad β Residue Distribution” (J Med Chem, 2017)
